From ChEMBL document CHEMBL1139999, “Discovery of pyrazine carboxamide CB1 antagonists: the introduction of a hydroxyl group improves the pharmaceutical properties and in vivo efficacy of the series” (Bioorg Med Chem Lett, 2007)
Converted amounts (≈) assume the structure as drawn. The source made the active and inactive calls. No cut-off for these calls is given here.

Assays:
[1] = molecular target: T1, Cannabinoid receptor 1 (Homo sapiens, UniProt P21554); test: Binding affinity to human CB1 receptor
[2] = Drug level in Sprague-Dawley rat brain at 10 mg/kg, po after 4 hrs; format: ADME, organism-based; parameters: dose 10 mg/kg, route oral; conditions: read-out: Drug uptake
Outline: (§1)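 Oral PK in male Sprague-Dawley rats dosed at 10 mg/kg. Plasma sampled over 0–4 h for AUC(0–4h) and Tmax. Brain and plasma concentrations were taken at 4 h to give the brain/plasma ratio. Values are averages of n = 2 rats.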

[3] = test system: Rattus norvegicus; test: Change in food intake in Sprague-Dawley rat at 30 mg/kg, po after 4 hrs; format: functional
Outline: (§2)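 Ad libitum-fed rats trained to operate a lever to obtain food were dosed orally at 10 or 30 mg/kg. Cumulative food intake was measured at 4 h versus vehicle-treated controls, with significance testing (p < 0.05).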

[4] = AUC(0 to 4 hrs) in Sprague-Dawley rat at 10 mg/kg, po; format: ADME, organism-based; parameters: time < 4 hr, dose 10 mg/kg, route oral; conditions: plasma; outline: as §1
[5] = Ratio of drug level in brain to plasma in Sprague-Dawley rat at 10 mg/kg, po after 4 hrs; format: ADME, organism-based; parameters: dose 10 mg/kg, route oral; conditions: read-out: BPR; outline: as §1
[6] = Average Tmax in Sprague-Dawley rat at 10 mg/kg, po; format: ADME, organism-based; parameters: dose 10 mg/kg, route oral; conditions: in vivo; outline: as §1
[7] = test system: Rattus norvegicus; test: Reduction in feeding in food deprived Sprague-Dawley rat feeding model at 10 mg/kg, po after 24 hrs; format: functional; parameters: scale not given: the % may be the effect or the level left
Outline: (§3)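 Rats were fasted and then dosed orally at 10 mg/kg. Food was reintroduced 30 min after dosing, and refeeding was quantified versus vehicle-treated animals at 2, 4 and 24 h post-dose. Locomotor activity was also monitored.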

[8] = molecular target: Cannabinoid receptor 1 (Rattus norvegicus, UniProt P20272); test: Binding affinity to rat CB1 receptor
[9] = test system: Rattus norvegicus; test: Change in food intake in Sprague-Dawley rat at 10 mg/kg, po; format: functional, organism-based; parameters: dose 10 mg/kg; outline: as §2
[10] = test system: Rattus norvegicus; test: Reduction in feeding in food deprived Sprague-Dawley rat feeding model at 10 mg/kg, po after 4 hrs; format: functional; parameters: scale not given: the % may be the effect or the level left; outline: as §3
[11] = test system: Rattus norvegicus; test: Reduction in feeding in food deprived Sprague-Dawley rat feeding model at 10 mg/kg, po after 2 hrs; format: functional; parameters: scale not given: the % may be the effect or the level left; outline: as §3
[12] = molecular target: T1, Cannabinoid receptor 1; test: Binding affinity to human CB1 receptor at 13 uM
[13] = Average Tmax in Sprague-Dawley rat at 30 mg/kg, po; format: ADME, organism-based; parameters: dose 30 mg/kg, route oral; conditions: in vivo
Outline: (§4)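 Male Sprague–Dawley rats dosed orally at 30 mg/kg as a suspension in 0.5% Methocel/1% Tween 80/water. Plasma and brain levels measured, with brain concentration and brain/plasma ratio taken at 4 h. AUC covers 0–4 h. Values are averages of n = 2 rats.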

[14] = Ratio of drug level in brain to plasma in Sprague-Dawley rat at 30 mg/kg, po after 4 hrs; format: ADME, organism-based; parameters: dose 30 mg/kg, route oral; conditions: read-out: Drug uptake; outline: as §4
[15] = AUC(0 to 4 hrs) in Sprague-Dawley rat at 30 mg/kg, po; format: ADME, organism-based; parameters: time < 4 hr, dose 30 mg/kg, route oral; conditions: plasma; outline: as §4
[16] = Drug level in Sprague-Dawley rat brain at 30 mg/kg, po after 4 hrs; format: ADME, organism-based; parameters: dose 30 mg/kg, route oral; conditions: read-out: Drug uptake; outline: as §4
[17] = Aqueous solubility at pH 6.5; format: physicochemical

T1 sequence (P21554 whole entry): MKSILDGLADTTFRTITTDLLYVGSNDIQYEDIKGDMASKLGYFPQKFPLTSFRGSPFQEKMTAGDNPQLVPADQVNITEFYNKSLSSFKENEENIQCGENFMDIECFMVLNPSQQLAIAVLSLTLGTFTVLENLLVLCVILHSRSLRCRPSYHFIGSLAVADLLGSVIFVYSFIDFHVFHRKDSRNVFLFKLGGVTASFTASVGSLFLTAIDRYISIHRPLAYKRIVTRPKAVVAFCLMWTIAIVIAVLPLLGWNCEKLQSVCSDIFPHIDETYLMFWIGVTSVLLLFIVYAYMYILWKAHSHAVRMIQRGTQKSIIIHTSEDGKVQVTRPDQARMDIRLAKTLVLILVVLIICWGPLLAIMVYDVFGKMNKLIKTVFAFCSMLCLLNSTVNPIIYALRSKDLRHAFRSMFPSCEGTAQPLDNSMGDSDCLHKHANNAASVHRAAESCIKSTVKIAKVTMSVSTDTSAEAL
Cannabinoid receptor 1 (Rattus norvegicus, UniProt P20272), sequence (P20272 whole entry): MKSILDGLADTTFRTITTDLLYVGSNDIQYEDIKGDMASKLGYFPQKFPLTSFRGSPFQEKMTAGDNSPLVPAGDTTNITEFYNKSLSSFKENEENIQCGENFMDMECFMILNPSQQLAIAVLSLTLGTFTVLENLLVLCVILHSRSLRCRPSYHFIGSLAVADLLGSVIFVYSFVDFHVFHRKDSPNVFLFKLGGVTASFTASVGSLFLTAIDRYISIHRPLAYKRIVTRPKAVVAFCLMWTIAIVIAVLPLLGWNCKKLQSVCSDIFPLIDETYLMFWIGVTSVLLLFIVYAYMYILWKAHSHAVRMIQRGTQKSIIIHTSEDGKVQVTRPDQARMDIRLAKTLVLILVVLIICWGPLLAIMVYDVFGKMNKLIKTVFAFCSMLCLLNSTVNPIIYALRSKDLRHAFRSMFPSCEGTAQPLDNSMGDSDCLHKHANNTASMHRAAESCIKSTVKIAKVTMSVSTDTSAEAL

Row | SMILES | Ki [1] | also measured
1 | Cc1ccc(-c2ncc(C(=O)NCCO)nc2-c2ccc(C)cc2)cc1 | 8430 nM | 
2 | CCCC(CO)NC(=O)c1cnc(-c2ccc(C)cc2)c(-c2ccc(C)cc2)n1 (configuration not stated) | 158 nM | 
3 | Cc1ccc(-c2ncc(C(=O)N[C@H](CO)CC(C)C)nc2-c2ccc(C)cc2)cc1 | 45 nM | concentration at 4 h [2]: 306 nM; Activity [3]: 34%; AUC(0-t) at 4 h [4]: 0.541 µM·h; Kp at 4 h [5]: 3; Tmax [6]: 1 h; Activity [7]: 16%; Ki [8]: 35 nM; Activity [9]: inactive; Activity [10]: 32%; Activity [11]: 37%
4 | Cc1ccc(-c2ncc(C(=O)NC3Cc4ccccc4C3O)nc2-c2ccc(C)cc2)cc1 (configuration not stated) | 33 nM | 
5 | Cc1ccc(-c2ncc(C(=O)N3CCC(O)CC3)nc2-c2ccc(C)cc2)cc1 |  | inhibition [12]: 38%
6 | CNC(=O)c1cnc(-c2ccc(C)cc2)c(-c2ccc(C)cc2)n1 | 3850 nM | 
7 | Cc1ccc(-c2ncc(C(=O)NC3CCNC3=O)nc2-c2ccc(C)cc2)cc1 (configuration not stated) |  | inhibition [12]: 46%
8 | Cc1ccc(-c2ncc(C(=O)N[C@H]3CC[C@H](O)CC3)nc2-c2ccc(C)cc2)cc1 |  | inhibition [12]: 54%
9 | Cc1ccc(-c2ncc(C(=O)N[C@@H](CO)C(C)C)nc2-c2ccc(C)cc2)cc1 | 316 nM | 
10 | Cc1ccc(-c2ncc(C(=O)N[C@@H]3CCCC[C@@H]3CO)nc2-c2ccc(C)cc2)cc1 | 167 nM | 
11 | Cc1ccc(-c2ncc(C(=O)N[C@@H](CO)CC(C)C)nc2-c2ccc(C)cc2)cc1 | 460 nM | 
12 | CCNC(=O)c1cnc(-c2ccc(C)cc2)c(-c2ccc(C)cc2)n1 | 2380 nM | 
13 | Cc1ccc(-c2ncc(C(=O)N[C@@H]3CCCC[C@@H]3O)nc2-c2ccc(C)cc2)cc1 | 300 nM | 
14 | Cc1ccc(-c2ncc(C(=O)N3CCNC(=O)C3)nc2-c2ccc(C)cc2)cc1 |  | inhibition [12]: 29%
15 | Cc1ccc(-c2ncc(C(=O)NCC3CCCCC3)nc2-c2ccc(C)cc2)cc1 | 59 nM | 
16 | Cc1ccc(-c2ncc(C(=O)N[C@H](CO)C(C)C)nc2-c2ccc(C)cc2)cc1 | 237 nM | 
17 | CC(C)C[C@@H](COP(=O)(O)O)NC(=O)c1cnc(-c2ccc(Cl)cc2)c(-c2ccc(Cl)cc2)n1 |  | solubility [17]: 430 µg/mL (≈ 820 µM)
18 | Cc1ccc(-c2ncc(C(=O)N[C@@H]3CCCC[C@H]3CO)nc2-c2ccc(C)cc2)cc1 | 50 nM | 

Second part, led by results:

Row | Ki [1] | SMILES | also measured
19 | 39 nM | Cc1ccc(-c2ncc(C(=O)NC(C)COc3c(C)cccc3C)nc2-c2ccc(C)cc2)cc1 (configuration not stated) | 
20 | 509 nM | Cc1ccc(-c2ncc(C(=O)Nc3ccccc3)nc2-c2ccc(C)cc2)cc1 | 
21 | 203 nM | CCC(COCc1ccccc1)NC(=O)c1cnc(-c2ccc(C)cc2)c(-c2ccc(C)cc2)n1 (configuration not stated) | 
22 | 18 nM | Cc1ccc(-c2ncc(C(=O)NCCCc3ccccc3)nc2-c2ccc(C)cc2)cc1 | Tmax [13]: 2 h; Kp at 4 h [14]: 0.4; AUC(0-t) at 4 h [15]: 0.256 µM·h; Ki [8]: 80 nM; concentration at 4 h [16]: 34 nM
23 | 5 nM | Cc1ccc(-c2ncc(C(=O)NC(C)CCc3ccccc3)nc2-c2ccc(C)cc2)cc1 (configuration not stated) | 
24 | 25 nM | Cc1ccc(-c2ncc(C(=O)NCCCN(C)c3ccccc3)nc2-c2ccc(C)cc2)cc1 | 
25 | 178 nM | Cc1ccc(-c2ncc(C(=O)NCC3CC3)nc2-c2ccc(C)cc2)cc1 | 
26 | 105 nM | Cc1ccc(-c2ncc(C(=O)N[C@@H](CC(C)C)C(N)=O)nc2-c2ccc(C)cc2)cc1 | 
27 | 110 nM | Cc1ccc(-c2ncc(C(=O)N(C)Cc3ccccc3)nc2-c2ccc(C)cc2)cc1 | 
28 | 53 nM | Cc1ccc(-c2ncc(C(=O)NN3CCCCC3)nc2-c2ccc(C)cc2)cc1 | 
29 | 656 nM | Cc1ccc(-c2ncc(C(=O)NC(C)C)nc2-c2ccc(C)cc2)cc1 | 
30 | 238 nM | Cc1ccc(-c2ncc(C(=O)N[C@@H](C(N)=O)c3ccccc3)nc2-c2ccc(C)cc2)cc1 | 
31 | 631 nM | Cc1ccc(-c2ncc(C(=O)NCCOc3ccccc3)nc2-c2ccc(C)cc2)cc1 | 
32 | 14 nM | CC(C)C[C@@H](CO)NC(=O)c1cnc(-c2ccc(Cl)cc2)c(-c2ccc(Cl)cc2)n1 | concentration at 4 h [2]: 491 nM; AUC(0-t) at 4 h [4]: 0.736 µM·h; Kp at 4 h [5]: 3.1; Tmax [6]: 1 h; Ki [8]: 30 nM
